Measurements taken from ChEMBL document CHEMBL1135434, “An algorithm-directed two-component library synthesized via solid-phase methodology yielding potent and orally bioavailable p38 MAP kinase inhibitors” (J Med Chem, 2002).
Each block holds one molecule with its values, some of them ahead of it.

Key:
[1] = species: Rattus norvegicus; assay: PK study was carried to determine AUC (area under curve) value in rat; format: ADME, organism-based; design: concentration or dose not given beside the values; conditions: in vivo
Method in brief: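 Three rats dosed at 1 mg/kg, either orally as a methylcellulose suspension or iv as a solution in N-methylpyrrolidone. Blood sampled at intervals over 24 h and assayed for compound. Results averaged, n = 3.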

[2] = PK study was carried to determine the relative absorption ranking in rat.; format: ADME, organism-based; conditions: plasma, read-out: Cp max
[3] = target: MAP kinase p38 (Mus musculus, UniProt P47811+O08911+Q9WUI1+Q9Z1B7); assay: Inhibition of murine Mitogen-activated protein kinase p38; format: protein assay
Method in brief: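 Mouse p38 enzyme, 40 ng/well, run for 1 h at room temperature. ATF-2 (50 µg/mL) coated on plates as substrate. Buffer: 25 mM Hepes pH 7.7, 25 mM MgCl2, 2 mM DTT, 1 mM sodium orthovanadate, 100 µM ATP. Phospho-ATF-2 detected with a rabbit phospho-specific antibody, then a europium-labelled anti-rabbit secondary, read by DELFIA fluorescence. Mean ± SEM, n = 3.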

[4] = target: T1, Tumor necrosis factor (Mus musculus) (UniProt P06804); assay: Effective dose against LPS-stimulated Tumor necrosis factor, alpha release in mice dosed orally, 30 min prior to LPS challenge (0.1 mg/kg, ip); format: functional, organism-based
T1 sequence (whole entry): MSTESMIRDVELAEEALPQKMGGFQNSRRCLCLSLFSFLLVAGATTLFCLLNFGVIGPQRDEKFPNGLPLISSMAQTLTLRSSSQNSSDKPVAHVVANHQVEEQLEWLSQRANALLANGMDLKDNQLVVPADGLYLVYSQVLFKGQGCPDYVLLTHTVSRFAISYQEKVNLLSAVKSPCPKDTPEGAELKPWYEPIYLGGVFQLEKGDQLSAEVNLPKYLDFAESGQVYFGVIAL
Method in brief: (§1)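 Balb/c mice dosed orally 30 min before ip LPS (0.1 mg/kg). Serum TNFα measured 90 min after LPS. Means, n = 3.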

[5] = system: Rattus norvegicus; assay: Effective dose for suppressing paw swelling in an in vivo SCW (streptococcal cell wall) induced arthritis model in Lewis rat; value ranges from 10-30; format: functional
[6] = target: T1, Tumor necrosis factor (Mus musculus); assay: Effective dose against LPS-stimulated Tumor necrosis factor, alpha release in mice dosed orally, 30 min prior to LPS challenge (0.1 mg/kg, ip); value ranges from 3-10; format: functional, organism-based; method in brief: as §1

Structure (SMILES): C[C@]1(C(=O)N2CCOCC2)CO[C@H](c2nc(-c3ccc(F)cc3)c(-c3ccncc3)[nH]2)OC1 [listing 1 of 2 here]
- AUC [1]: 247 ng·h/mL
- Cmax [2]: 60 ng/mL

Structure (SMILES): CCCNC(=O)[C@]1(C)CO[C@@H](c2nc(-c3ccc(F)cc3)c(-c3ccnc(NCc4ccco4)n3)[nH]2)OC1
- AUC [1]: 257 ng·h/mL
- Cmax [2]: 39 ng/mL
- IC50 [3]: 6 nM

Structure (SMILES): CCCNC(=O)[C@]1(C)CO[C@@H](c2nc(-c3ccc(F)cc3)c(-c3ccnc(NCCCOC)n3)[nH]2)OC1
- AUC [1]: 738 ng·h/mL
- Cmax [2]: 270 ng/mL
- ED50 [4]: 6 mg/kg
- IC50 [3]: 6 nM

Structure (SMILES): C[C@]1(C(=O)N2CCOCC2)CO[C@H](c2nc(-c3ccc(F)cc3)c(-c3ccncc3)[nH]2)OC1 [listing 2 of 2 here]
- ED50 [6]: 10 mg/kg

Structure (SMILES): CS(=O)(=O)O.C[C@]1(C(=O)N2CCOCC2)CO[C@H](c2nc(-c3ccc(F)cc3)c(-c3ccncc3)[nH]2)OC1
- AUC [1]: 628 ng·h/mL
- Cmax [2]: 277 ng/mL
- IC50 [3]: 110 nM

Structure (SMILES): COCCCNc1nccc(-c2[nH]c([C@H]3OC[C@@](C)(C(=O)NCCOC)CO3)nc2-c2ccc(F)cc2)n1
- AUC [1]: 138 ng·h/mL
- Cmax [2]: 89 ng/mL
- ED50 [4]: 5 mg/kg
- IC50 [3]: 127 nM

Structure (SMILES): CN(C)C(=O)[C@]1(C)CO[C@@H](c2nc(-c3ccc(F)cc3)c(-c3ccnc(NCc4ccccn4)n3)[nH]2)OC1
- AUC [1]: 529 ng·h/mL
- Cmax [2]: 110 ng/mL
- ED50 [4]: 8 mg/kg
- IC50 [3]: 4 nM

Continued, in another order:

- AUC [1]: 121 ng·h/mL
- Cmax [2]: 62 ng/mL
- IC50 [3]: 47 nM
Structure (SMILES): COCCNc1nccc(-c2[nH]c([C@H]3OC[C@@](C)(C(=O)NCC4CC4)CO3)nc2-c2ccc(F)cc2)n1
- ED50 [4]: 3 mg/kg

- AUC [1]: 276 ng·h/mL
- Cmax [2]: 29 ng/mL
- IC50 [3]: 6 nM
Structure (SMILES): CN(C)C(=O)[C@]1(C)CO[C@@H](c2nc(-c3ccc(F)cc3)c(-c3ccnc(NCC4CC4)n3)[nH]2)OC1
- ED50 [4]: 9 mg/kg

- AUC [1]: 541 ng·h/mL
- Cmax [2]: 221 ng/mL
- IC50 [3]: 4 nM
Structure (SMILES): CN1CCN(C(=O)[C@]2(C)CO[C@@H](c3nc(-c4ccc(F)cc4)c(-c4ccnc(NCC5CC5)n4)[nH]3)OC2)CC1
- ED50 [5]: 30 mg/kg
- ED50 [4]: 10 mg/kg

- AUC [1]: 169 ng·h/mL
- Cmax [2]: 95 ng/mL
- IC50 [3]: 62 nM
Structure (SMILES): C=CCNc1nccc(-c2[nH]c([C@H]3OC[C@@](C)(C(=O)NCCOC)CO3)nc2-c2ccc(F)cc2)n1
- ED50 [4]: 0.2 mg/kg

- AUC [1]: 412 ng·h/mL
- Cmax [2]: 141 ng/mL
- IC50 [3]: 12 nM
Structure (SMILES): CC(C)NC(=O)[C@]1(C)CO[C@@H](c2nc(-c3ccc(F)cc3)c(-c3ccnc(NCC4CC4)n3)[nH]2)OC1
- ED50 [4]: 0.7 mg/kg

- AUC [1]: 288 ng·h/mL
- Cmax [2]: 91 ng/mL
- IC50 [3]: 5 nM
Structure (SMILES): C[C@]1(C(=O)NC2CC2)CO[C@H](c2nc(-c3ccc(F)cc3)c(-c3ccnc(NCC4CC4)n3)[nH]2)OC1
- ED50 [4]: 5 mg/kg
